# Experimental data from ChEMBL document CHEMBL2176883, “Aminopiperidine sulfonamide Cav2.2 channel inhibitors for the treatment of chronic pain” (J Med Chem, 2012).
# Assays:
# [1] = Plasma concentration in rat SNL neuropathic pain model at 10 mg/kg, po after 3.5 hrs; type: ADME, organism-based; design: dose 10 mg/kg, route oral
# Rattus norvegicus [2] = experiment: Analgesic activity in rat SNL neuropathic pain model assessed as reversal of mechanical allodynia at 10 mg/kg, po after 3 hrs; type: functional
# Rattus norvegicus [3] = experiment: Analgesic activity in rat SNL neuropathic pain model assessed as reversal of mechanical allodynia at 10 mg/kg, po after 1 hr; type: functional
# Rattus norvegicus [4] = experiment: Antinociceptive activity in rat assessed as reversal of complete Freund's adjuvant-induced pain at 30 mg/kg, po after 3 hrs; type: functional
# Outline: (§1)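 In the rat CFA inflammatory pain model, compound was given orally at 30 mg/kg and allodynia was read at 1 and 3 h postdose. Average % reversal = (postdose − predose)/(preinjury − predose) for each rat, n = 6. Plasma exposure at 3 h was measured in satellite rats (n = 2).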
# Rattus norvegicus [5] = experiment: Antinociceptive activity in rat assessed as reversal of complete Freund's adjuvant-induced pain at 30 mg/kg, po after 1 hr; type: functional; outline: as §1
# Cav1.2 [6] = molecular target: T1, Cav1.2 (Homo sapiens, UniProt Q13936); experiment: Inhibition of Cav1.2 assessed as inhibition of calcium flux at 3 uM by cell based FLIPR assay
# T1 sequence (Q13936 whole entry): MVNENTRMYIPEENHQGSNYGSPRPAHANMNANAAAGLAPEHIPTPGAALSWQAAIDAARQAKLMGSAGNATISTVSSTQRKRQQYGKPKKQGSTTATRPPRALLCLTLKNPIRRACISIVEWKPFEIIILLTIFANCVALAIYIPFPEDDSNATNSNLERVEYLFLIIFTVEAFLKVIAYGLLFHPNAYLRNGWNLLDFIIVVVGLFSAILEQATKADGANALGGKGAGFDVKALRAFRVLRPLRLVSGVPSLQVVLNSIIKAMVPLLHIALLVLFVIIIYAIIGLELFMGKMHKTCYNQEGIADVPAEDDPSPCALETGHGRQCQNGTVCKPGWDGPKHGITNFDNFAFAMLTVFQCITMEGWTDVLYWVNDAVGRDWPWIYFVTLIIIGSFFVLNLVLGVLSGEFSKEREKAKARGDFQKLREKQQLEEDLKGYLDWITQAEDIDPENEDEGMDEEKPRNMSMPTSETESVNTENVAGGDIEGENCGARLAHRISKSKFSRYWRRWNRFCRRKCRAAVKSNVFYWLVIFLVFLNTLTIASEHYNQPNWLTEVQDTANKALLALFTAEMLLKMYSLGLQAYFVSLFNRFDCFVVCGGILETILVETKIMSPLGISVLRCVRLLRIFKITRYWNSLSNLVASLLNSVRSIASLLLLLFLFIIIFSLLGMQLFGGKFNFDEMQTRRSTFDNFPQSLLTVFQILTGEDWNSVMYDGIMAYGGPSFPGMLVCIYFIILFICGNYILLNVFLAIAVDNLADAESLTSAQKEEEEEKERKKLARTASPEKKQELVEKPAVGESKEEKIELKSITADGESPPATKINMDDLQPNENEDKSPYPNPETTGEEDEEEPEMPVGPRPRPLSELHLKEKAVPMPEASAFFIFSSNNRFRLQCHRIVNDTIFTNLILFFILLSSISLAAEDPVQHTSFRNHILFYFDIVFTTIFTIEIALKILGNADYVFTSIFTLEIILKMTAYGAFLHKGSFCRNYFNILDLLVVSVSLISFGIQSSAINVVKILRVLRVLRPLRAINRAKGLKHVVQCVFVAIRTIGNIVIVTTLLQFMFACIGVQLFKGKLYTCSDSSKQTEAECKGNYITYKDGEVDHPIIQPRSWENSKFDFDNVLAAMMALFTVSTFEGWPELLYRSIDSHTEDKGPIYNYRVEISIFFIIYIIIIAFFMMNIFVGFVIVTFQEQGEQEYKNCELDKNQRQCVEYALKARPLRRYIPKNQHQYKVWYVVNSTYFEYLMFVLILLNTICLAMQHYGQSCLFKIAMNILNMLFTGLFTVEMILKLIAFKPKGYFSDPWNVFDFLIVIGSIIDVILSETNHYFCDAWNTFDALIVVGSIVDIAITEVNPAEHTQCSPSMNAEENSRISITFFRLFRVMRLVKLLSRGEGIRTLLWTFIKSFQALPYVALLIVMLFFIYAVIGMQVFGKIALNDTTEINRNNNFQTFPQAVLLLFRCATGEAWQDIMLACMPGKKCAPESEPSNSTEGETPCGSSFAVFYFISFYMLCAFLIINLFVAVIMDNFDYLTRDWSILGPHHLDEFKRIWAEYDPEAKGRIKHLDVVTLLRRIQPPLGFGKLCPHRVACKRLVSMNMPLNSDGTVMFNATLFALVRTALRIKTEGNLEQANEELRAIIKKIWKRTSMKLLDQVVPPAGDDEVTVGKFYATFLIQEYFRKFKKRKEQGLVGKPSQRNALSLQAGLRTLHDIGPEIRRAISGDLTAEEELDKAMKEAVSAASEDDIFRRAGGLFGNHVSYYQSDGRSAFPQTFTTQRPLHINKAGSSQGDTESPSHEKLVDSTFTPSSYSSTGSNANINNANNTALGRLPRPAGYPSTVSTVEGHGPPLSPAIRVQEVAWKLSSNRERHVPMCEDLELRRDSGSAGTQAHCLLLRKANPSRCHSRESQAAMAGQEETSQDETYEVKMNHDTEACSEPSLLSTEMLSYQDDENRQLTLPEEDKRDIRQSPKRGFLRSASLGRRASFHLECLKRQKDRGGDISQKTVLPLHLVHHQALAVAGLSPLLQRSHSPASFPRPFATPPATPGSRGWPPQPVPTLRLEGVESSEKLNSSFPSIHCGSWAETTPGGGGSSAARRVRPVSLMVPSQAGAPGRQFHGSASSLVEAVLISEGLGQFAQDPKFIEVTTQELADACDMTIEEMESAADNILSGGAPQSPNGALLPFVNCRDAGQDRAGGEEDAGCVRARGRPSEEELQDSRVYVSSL
# Outline: (§2)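 Cav1.2 counterscreen using a related calcium-influx FLIPR assay, run as % inhibition at single concentrations or as a titration.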
# Cav1.2 [7] = molecular target: T1, Cav1.2; experiment: Inhibition of Cav1.2 assessed as inhibition of calcium flux at 1 uM by cell based FLIPR assay; outline: as §2
# [8] = molecular target: T2, Voltage-dependent N-type calcium channel subunit alpha-1B (Homo sapiens, UniProt Q00975); experiment: Inhibition of Cav2.2 expressed HEK293 cells assessed as inhibition of calcium flux at 1 uM by FLIPR assay; type: cell-based
# Outline: (§3)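 Calcium influx was read with a calcium-sensitive dye on FLIPR Tetra in CBK cells expressing α1B-1, α2-δ and β3a with Kir2.3. Cells were preincubated with compound in 30 mM K+, then channels were opened by 1:1 addition of 140 mM K+ solution. Compounds were screened at 1 μM, then titrated over 10 points (0.001–30 μM) in quadruplicate, mean ± SD. Values are averages of n ≥ 3.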
# Target sequence in this assay (Q00975 whole entry, looked up): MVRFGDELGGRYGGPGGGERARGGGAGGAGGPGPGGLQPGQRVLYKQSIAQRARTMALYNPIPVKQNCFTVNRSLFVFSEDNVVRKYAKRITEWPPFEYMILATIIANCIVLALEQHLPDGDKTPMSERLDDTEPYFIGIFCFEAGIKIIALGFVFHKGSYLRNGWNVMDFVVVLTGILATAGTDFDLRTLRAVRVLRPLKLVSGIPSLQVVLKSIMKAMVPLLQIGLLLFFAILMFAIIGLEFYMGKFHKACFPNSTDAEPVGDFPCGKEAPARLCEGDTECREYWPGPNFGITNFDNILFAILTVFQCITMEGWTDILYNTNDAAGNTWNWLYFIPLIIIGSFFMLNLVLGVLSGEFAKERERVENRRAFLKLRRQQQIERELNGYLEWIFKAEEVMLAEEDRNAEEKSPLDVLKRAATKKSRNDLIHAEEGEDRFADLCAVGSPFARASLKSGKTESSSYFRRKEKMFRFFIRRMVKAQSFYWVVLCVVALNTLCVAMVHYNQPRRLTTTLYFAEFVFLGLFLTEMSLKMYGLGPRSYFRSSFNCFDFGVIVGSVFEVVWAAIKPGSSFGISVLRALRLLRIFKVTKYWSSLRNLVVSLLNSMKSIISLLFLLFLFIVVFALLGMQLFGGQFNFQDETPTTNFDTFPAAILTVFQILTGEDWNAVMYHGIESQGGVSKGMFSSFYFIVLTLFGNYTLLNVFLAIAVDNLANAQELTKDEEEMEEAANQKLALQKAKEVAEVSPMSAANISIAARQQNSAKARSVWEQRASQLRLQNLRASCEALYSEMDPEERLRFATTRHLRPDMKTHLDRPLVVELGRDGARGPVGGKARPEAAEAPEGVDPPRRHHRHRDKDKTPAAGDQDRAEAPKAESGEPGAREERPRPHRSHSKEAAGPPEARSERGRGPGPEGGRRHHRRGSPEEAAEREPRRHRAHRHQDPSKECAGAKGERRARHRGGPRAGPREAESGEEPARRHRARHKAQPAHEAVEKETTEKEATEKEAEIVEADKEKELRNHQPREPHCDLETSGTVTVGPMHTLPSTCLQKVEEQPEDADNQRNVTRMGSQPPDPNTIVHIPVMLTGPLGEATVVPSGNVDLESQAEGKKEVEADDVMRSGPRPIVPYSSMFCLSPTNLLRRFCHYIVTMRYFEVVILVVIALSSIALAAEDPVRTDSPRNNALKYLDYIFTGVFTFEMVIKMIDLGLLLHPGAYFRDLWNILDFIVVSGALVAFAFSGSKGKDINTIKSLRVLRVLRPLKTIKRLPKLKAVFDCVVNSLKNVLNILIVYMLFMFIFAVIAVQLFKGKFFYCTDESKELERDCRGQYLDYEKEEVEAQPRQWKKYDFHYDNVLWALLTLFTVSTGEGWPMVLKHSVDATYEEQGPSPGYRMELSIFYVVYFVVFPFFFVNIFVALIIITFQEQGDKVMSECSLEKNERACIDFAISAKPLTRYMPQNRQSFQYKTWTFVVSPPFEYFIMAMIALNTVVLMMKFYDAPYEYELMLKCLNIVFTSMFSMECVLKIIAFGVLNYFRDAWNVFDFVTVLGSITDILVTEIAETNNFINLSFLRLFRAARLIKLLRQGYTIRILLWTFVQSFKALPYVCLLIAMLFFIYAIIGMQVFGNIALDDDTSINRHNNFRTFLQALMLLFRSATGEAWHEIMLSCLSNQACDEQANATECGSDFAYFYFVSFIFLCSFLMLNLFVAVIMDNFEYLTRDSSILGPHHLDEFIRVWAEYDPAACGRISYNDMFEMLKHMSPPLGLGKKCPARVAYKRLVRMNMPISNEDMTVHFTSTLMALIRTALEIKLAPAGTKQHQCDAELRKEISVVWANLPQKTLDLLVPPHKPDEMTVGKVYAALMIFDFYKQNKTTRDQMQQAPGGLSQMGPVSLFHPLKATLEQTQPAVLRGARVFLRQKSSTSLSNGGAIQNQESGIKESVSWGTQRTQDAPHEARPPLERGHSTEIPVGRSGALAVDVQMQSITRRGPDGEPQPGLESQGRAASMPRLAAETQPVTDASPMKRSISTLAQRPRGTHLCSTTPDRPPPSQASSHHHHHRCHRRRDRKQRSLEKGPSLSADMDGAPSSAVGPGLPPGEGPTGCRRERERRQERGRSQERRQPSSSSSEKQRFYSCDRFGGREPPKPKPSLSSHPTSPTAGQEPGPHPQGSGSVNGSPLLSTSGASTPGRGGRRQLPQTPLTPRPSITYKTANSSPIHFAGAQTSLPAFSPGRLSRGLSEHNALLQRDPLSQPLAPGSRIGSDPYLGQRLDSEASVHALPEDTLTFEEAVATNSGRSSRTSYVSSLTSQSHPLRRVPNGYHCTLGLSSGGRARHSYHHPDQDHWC
# hERG [9] = molecular target: T3, hERG (Homo sapiens, UniProt Q12809); experiment: Displacement of [35S]-MK-0499 from human ERG at 10 uM; conditions: probe [35S]-MK-0499
# Outline: (§4)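 hERG binding was measured as displacement of 35S-labeled MK-0499 at single test concentrations.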
# hERG [10] = molecular target: T3, hERG; experiment: Displacement of [35S]-MK-0499 from human ERG at 1 uM; conditions: probe [35S]-MK-0499; outline: as §4
# [11] = molecular target: T2, Voltage-dependent N-type calcium channel subunit alpha-1B; experiment: Inhibition of Cav2.2 expressed HEK293 cells assessed as inhibition of calcium flux by FLIPR assay in presence of 30 mM of potassium; type: cell-based; outline: as §3
# Target sequence in this assay (Q00975 whole entry): as the sequence (Q00975 whole entry, looked up) above
# Rattus norvegicus [12] = experiment: Antinociceptive activity in rat assessed as reversal of complete Freund's adjuvant-induced pain at 3 mg/kg, iv after 3 hrs; type: functional
# Rattus norvegicus [13] = experiment: Antinociceptive activity in rat assessed as reversal of complete Freund's adjuvant-induced pain at 3 mg/kg, iv after 1 hr; type: functional
# [14] = Half life in rat at 3 mg/kg, po and 1 mg/kg, iv; type: ADME, organism-based; conditions: in vivo
# Outline: (§5)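 Rat pharmacokinetics from iv and po arms: 0.6 mg/kg iv with 1.8 mg/kg po, or 1 mg/kg iv with 3 mg/kg po. AUC was normalized to po dose (μM·h·kg/mg). Clearance (mL/min/kg) and half-life come from the iv arm, and F% is oral bioavailability.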
# [15] = Plasma clearance in rat at 3 mg/kg, po and 1 mg/kg, iv; type: ADME, organism-based; outline: as §5
# Rattus norvegicus [16] = experiment: Dose normalized AUC in rat at 1.8 mg/kg, po and 0.6 mg/kg, iv; type: ADME, organism-based; conditions: in vivo; outline: as §5
# [17] = Oral bioavailability in rat at 3 mg/kg; type: ADME, organism-based; conditions: in vivo; outline: as §5
# [18] = Metabolic stability in rat liver microsomes assessed as compound remaining at 1 uM after 1 hr; type: ADME, Microsome; conditions: read-out: Stability
# Outline: (§6)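 Compound at 1 μM was incubated with human or rat liver microsomes (1 mg/mL) for 1 h, and the percentage of parent remaining was determined.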
# [19] = Metabolic stability in human liver microsomes assessed as compound remaining at 1 uM after 1 hr; type: ADME, Microsome; conditions: read-out: Stability; outline: as §6
# Mus musculus [20] = experiment: Antinociceptive activity in Cav2.2 deficient mouse SNL neuropathic pain model assessed as reversal of mechanical allodynia at 30 mg/kg, po after 2 hrs; type: functional
# Outline: (§7)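 Cav2.2+/+ and Cav2.2−/− mice underwent spinal nerve ligation, then got a single 30 mg/kg oral dose. Mechanical allodynia was scored 2 h postdose.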
# Mus musculus [21] = experiment: Antinociceptive activity in Cav2.2 expressing wild type mouse SNL neuropathic pain model assessed as reversal of mechanical allodynia at 30 mg/kg, po after 2 hrs; type: functional; outline: as §7
# Rattus norvegicus [22] = experiment: Antinociceptive activity in rat assessed as reversal of complete Freund's adjuvant-induced pain at 10 mg/kg, po after 3 hrs; type: functional
# Outline: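 Rats had complete Freund's adjuvant-induced inflammatory pain and got oral dosing. Allodynia was read at 1 and 3 h postdose. Percent reversal per rat = (postdose − predose)/(preinjury − predose). Groups had at least six animals, reported as mean + SEM.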
# [23] = Plasma concentration in rat complete Freund's adjuvant-induced pain model at 30 mg/kg, po after 3 hrs; type: ADME, organism-based; design: dose 30 mg/kg, route oral
# Outline: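 Satellite rats in CFA inflammatory pain study, 30 mg/kg po; plasma exposure (μM) at 3 h, n = 2, standard deviation.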
# Rattus norvegicus [24] = experiment: Dose normalized AUC in rat at 3 mg/kg, po and 1 mg/kg, iv; type: ADME, organism-based; conditions: in vivo; outline: as §5
# [25] = Oral bioavailability in rat; type: ADME, organism-based; conditions: in vivo; outline: as §5
# [26] = Plasma clearance in rat; type: ADME, organism-based; outline: as §5
# Rattus norvegicus [27] = experiment: Dose normalized AUC in po dosed rat; type: ADME, organism-based; conditions: in vivo; outline: as §5
# [28] = molecular target: T2, Voltage-dependent N-type calcium channel subunit alpha-1B; experiment: Inhibition of Cav2.2 expressed HEK293 cells assessed as inhibition of calcium flux by FLIPR assay in presence of 4 mM of potassium; type: cell-based
# Outline: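 HEK-293-derived CBK cells coexpress α1B-1, α2-δ and β3a with Kir2.3. Compound was incubated in 4 mM K+ bath, holding about −90 mV. Ca2+ influx was read with a Ca-sensitive dye on FLIPR Tetra. Ten-point titrations ran 0.001–30 μM in quadruplicate, averaged ± SD to give IC50.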
# Target sequence in this assay (Q00975 whole entry): as the sequence (Q00975 whole entry, looked up) above
# [29] = molecular target: Voltage-dependent L-type calcium channel subunit alpha-1C (Homo sapiens, UniProt Q13936); experiment: Inhibition of Cav1.2 assessed as inhibition of calcium flux by cell based FLIPR assay; outline: as §2
# Sequence of Voltage-dependent L-type calcium channel subunit alpha-1C (Q13936 whole entry): as the sequence (Q13936 whole entry) above
smiles,measurement,setting,value
NS(=O)(=O)c1cccc(C(F)(F)F)c1,concentration at 3.5 h,[1],35.6 µM
same,Activity,Rattus norvegicus [2],36%
same,Activity,Rattus norvegicus [3],27%
same,Activity,Rattus norvegicus [4],44%
same,Activity,Rattus norvegicus [5],53%
NC(=O)c1ccccc1C(=O)N1CCC(N(C2CC2)S(=O)(=O)c2cccc(C(F)(F)F)c2)CC1,inhibition at 3 µM,Cav1.2 [6],17%
same,inhibition at 1 µM,Cav1.2 [7],11%
same,inhibition,[8],15%
O=C(c1cccc(OC(F)(F)F)c1)N1CCC(N(C2CC2)S(=O)(=O)c2cccc(C(F)(F)F)c2)CC1,inhibition at 3 µM,Cav1.2 [6],78%
same,inhibition at 1 µM,Cav1.2 [7],60%
same,inhibition at 10 µM,hERG [9],72%
same,inhibition at 1 µM,hERG [10],4%
same,IC50,[11],370 nM
COC(=O)c1cccc(C(=O)N2CCC(N(C3CC3)S(=O)(=O)c3cccc(C(F)(F)F)c3)CC2)c1,inhibition at 10 µM,hERG [9],66%
same,inhibition at 1 µM,hERG [10],2.4%
same,IC50,[11],380 nM
O=C(c1ccccc1OC(F)(F)F)N1CCC(N(C2CC2)S(=O)(=O)c2cccc(C(F)(F)F)c2)CC1,Activity,Rattus norvegicus [12],17%
same,Activity,Rattus norvegicus [13],23%
same,half-life,[14],1.6 h
same,clearance,[15],65 mL/min/kg
same,AUC/dose,Rattus norvegicus [16],0.23 µM·kg·h/mg
same,bioavailability,[17],47%
same,"remaining at 1 h, 1 µM",[18],21%
same,"remaining at 1 h, 1 µM",[19],1%
same,inhibition at 10 µM,hERG [9],75%
same,inhibition at 1 µM,hERG [10],21%
same,IC50,[11],120 nM
CS(=O)(=O)c1ccc(F)cc1C(=O)N1CCC(N(C2CC2)S(=O)(=O)c2ccc(OC(F)(F)F)cc2)CC1,inhibition,[8],0%
NCC1(CC(=O)O)CCCCC1 [GABAPENTIN],Activity,Mus musculus [20],48%
same,Activity,Mus musculus [21],71%
CC(C)C[C@H](CN)CC(=O)O [PREGABALIN],Activity,Rattus norvegicus [22],58%
CS(=O)(=O)c1ccc(F)cc1C(=O)N1CCC(N(C2CC2)S(=O)(=O)c2ccc(C(F)(F)F)cc2)CC1,inhibition,[8],1%
CS(=O)(=O)c1cccc(S(=O)(=O)N(C2CC2)C2CCN(C(=O)c3cc(F)ccc3S(C)(=O)=O)CC2)c1,inhibition,[8],0%
CS(=O)(=O)c1ccccc1C(=O)N1CCC(N(C2CC2)S(=O)(=O)c2cccc(C(F)(F)F)c2)CC1,concentration at 3 h,[23],2.4 µM
same,Activity,Rattus norvegicus [4],45%
same,Activity,Rattus norvegicus [5],47%
same,half-life,[14],0.91 h
same,clearance,[15],36 mL/min/kg
same,AUC/dose,Rattus norvegicus [24],1.06 µM·kg·h/mg
same,bioavailability,[17],100%
same,"remaining at 1 h, 1 µM",[18],45%
same,"remaining at 1 h, 1 µM",[19],73%
same,inhibition at 3 µM,Cav1.2 [6],39%
same,inhibition at 1 µM,Cav1.2 [7],19%
same,inhibition at 10 µM,hERG [9],67%
same,inhibition at 1 µM,hERG [10],1%
same,IC50,[11],660 nM
CS(=O)(=O)c1ccc(F)cc1C(=O)N1CCC(N(C2CC2)S(=O)(=O)c2cccc(OC(F)(F)F)c2)CC1,IC50,[11],1100 nM
O=C(c1ccc(OC(F)(F)F)cc1)N1CCC(N(C2CC2)S(=O)(=O)c2cccc(C(F)(F)F)c2)CC1,inhibition at 3 µM,Cav1.2 [6],88%
same,inhibition at 1 µM,Cav1.2 [7],73%
same,inhibition at 10 µM,hERG [9],77%
same,inhibition at 1 µM,hERG [10],0%
same,IC50,[11],300 nM
CS(=O)(=O)c1ccc(F)cc1C(=O)N1CCC(N(C2CC2)S(=O)(=O)c2ccccc2C(F)(F)F)CC1,inhibition,[8],17%
CS(=O)(=O)c1ccc(C(=O)N2CCC(N(C3CC3)S(=O)(=O)c3cccc(C(F)(F)F)c3)CC2)cc1,inhibition,[8],52%
CN(C)c1cccc(C(=O)N2CCC(N(C3CC3)S(=O)(=O)c3cccc(C(F)(F)F)c3)CC2)c1,inhibition at 3 µM,Cav1.2 [6],63%
same,inhibition at 1 µM,Cav1.2 [7],40%
same,inhibition at 10 µM,hERG [9],51%
same,inhibition at 1 µM,hERG [10],0%
same,IC50,[11],240 nM
CS(=O)(=O)c1cccc(C(=O)N2CCC(N(C3CC3)S(=O)(=O)c3cccc(C(F)(F)F)c3)CC2)c1,inhibition,[8],15%
COc1cccc(OC)c1CN1CCC(N(C2CC2)S(=O)(=O)c2cccc(C(F)(F)F)c2)CC1,inhibition at 1 µM,hERG [10],70%
same,IC50,[11],60 nM
COc1ccc2cc([C@H](C)C(=O)O)ccc2c1 [NAPROXEN],Activity,Rattus norvegicus [3],47%
O=C(c1ccccc1)N1CCC(N(C2CC2)S(=O)(=O)c2cccc(C(F)(F)F)c2)CC1,inhibition,[8],42%
NC(=O)c1ccc(C(=O)N2CCC(N(C3CC3)S(=O)(=O)c3cccc(C(F)(F)F)c3)CC2)cc1,inhibition at 3 µM,Cav1.2 [6],0%
same,inhibition at 1 µM,Cav1.2 [7],0%
same,inhibition,[8],12%
CCCN(C1CCN(Cc2c(OC)cccc2OC)CC1)S(=O)(=O)c1cccc(C(F)(F)F)c1,bioavailability,[25],4%
same,clearance,[26],169 mL/min/kg
same,AUC/dose,Rattus norvegicus [27],0.007 µM·kg·h/mg
same,IC50,[28],4800 nM
same,inhibition at 1 µM,hERG [10],91%
same,IC50,[29],3200 nM
same,IC50,[11],120 nM
NC(=O)c1cccc(C(=O)N2CCC(N(C3CC3)S(=O)(=O)c3cccc(C(F)(F)F)c3)CC2)c1,inhibition,[8],0%
CS(=O)(=O)c1ccc(F)cc1C(=O)N1CCC(N(C2CC2)S(=O)(=O)c2cc(C(F)(F)F)ccc2F)CC1,IC50,[11],2500 nM
C[C@@H](O)[C@@H]1NC(=O)[C@H](Cc2ccc(O)cc2)NC(=O)[C@@H]2C[C@@H](O)CN2C(=O)[C@H](CC(N)=O)NC(=O)[C@@H]2CSSC[C@@H]3NC(=O)[C@H](CO)NC(=O)[C@H](CO)NC(=O)CNC(=O)[C@@H]4C[C@@H](O)CN4C(=O)[C@H](CO)NC(=O)[C@H](CCCCN)NC(=O)[C@@H](N)CSSC[C@H](NC(=O)[C@H](CSSC[C@@H](C(=O)N[C@@H](Cc4ccc(O)cc4)C(N)=O)NC(=O)[C@H](CCCN=C(N)N)NC(=O)[C@H](CCCCN)NC1=O)NC(=O)[C@H](CC(N)=O)NC(=O)[C@H](Cc1ccc(O)cc1)NC(=O)[C@H](CO)NC(=O)[C@H]([C@@H](C)O)NC(=O)[C@@H]1C[C@@H](O)CN1C(=O)[C@H](CO)NC3=O)C(=O)N[C@@H](CCCN=C(N)N)C(=O)N[C@@H](CO)C(=O)N2,IC50,[28],20 nM
same,IC50,[11],40 nM
